Experimental data reported in ChEMBL document CHEMBL1155429, “Discovery of a biaryl cyclohexene carboxylic acid (MK-6892): a potent and selective high affinity niacin receptor full agonist with reduced flushing profiles in animals as a preclinical candidate” (J Med Chem, 2010).
Blank lines part the entries; values can stand above or below the compound they belong to. Activity calls are given as the source filed them.

Key:
[1] = Bioavailability in rhesus monkey at 1.0 mg/kg, iv or 2 mg/kg, po; assay type: ADME, organism-based, Macaca mulatta; settings: in vivo
Method in brief: (§1)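 PK: iv 1.0 mpk in DMSO/Tween-80/water (5:10:85) for rats, EtOH/PEG400/water (10:40:50) for dogs and monkeys; oral 2 mpk in 0.5% methylcellulose for rats and dogs.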

[2] = test system: Mus musculus; assay: Antilipolytic activity in wild-type C57BL/6 mouse assessed as reduction plasma free fatty acids levels at 100 mg/kg, po after 15 mins; assay type: functional; parameters: scale not given: the % may be the effect or the level left
Method in brief: (§2)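 Fed wild-type or NA receptor null mice on C57Bl/6 background dosed orally at 100 mpk; blood drawn 15 min postdose for plasma FFA and compound blood level; n = 8/group.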

[3] = test system: Canis familiaris; assay: Toxicity in po dosed dog assessed as threshold dose at which induction of flushing-mediated-vasodilation occurs in ears by spectrocolorimetry; assay type: functional, Canis lupus familiaris
Method in brief: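 Conscious dogs dosed orally; flushing scored by ear spectrocolorimetry plus vocal and physical agitation; threshold dose = dose causing vasodilation in a subset of animals.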

[4] = target: Hydroxycarboxylic acid receptor 3 (Homo sapiens) (UniProt P49019); assay: Binding affinity to GPR109B
Hydroxycarboxylic acid receptor 3 (Homo sapiens), sequence (P49019 whole entry): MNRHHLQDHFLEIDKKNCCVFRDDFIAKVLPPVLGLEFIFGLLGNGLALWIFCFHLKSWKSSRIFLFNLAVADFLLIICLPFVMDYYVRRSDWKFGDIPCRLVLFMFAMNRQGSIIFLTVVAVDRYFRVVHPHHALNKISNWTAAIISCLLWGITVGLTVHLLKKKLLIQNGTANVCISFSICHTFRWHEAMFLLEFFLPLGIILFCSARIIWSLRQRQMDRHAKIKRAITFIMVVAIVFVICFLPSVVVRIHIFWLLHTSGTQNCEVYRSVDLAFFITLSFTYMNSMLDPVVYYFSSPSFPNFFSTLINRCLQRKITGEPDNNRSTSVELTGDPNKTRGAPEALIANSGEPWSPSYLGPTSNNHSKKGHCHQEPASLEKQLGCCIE

[5] = test system: Rattus norvegicus; assay: Toxicity in rat assessed as induction of flushing-mediated vasodilation in ears at 100 mg/kg, sc by laser doppler flowmetry; settings: in vivo
[6] = Volume of distribution in rhesus monkey at 1.0 mg/kg, iv or 2 mg/kg, po; assay type: ADME, organism-based, Macaca mulatta; settings: in vivo; method in brief: as §1
[7] = test system: Rattus norvegicus; assay: Toxicity in rat assessed as induction of induction of flushing-mediated vasodilation in ears at 100 mg/kg, sc by laser doppler flowmetry; assay type: functional, organism-based; parameters: dose 100 mg/kg
Method in brief: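 Anesthetized rats dosed subcutaneously in a dose-ranging study; ear blood perfusion monitored by laser Doppler flowmetry; n ≥ 5 per group.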

[8] = Bioavailability in mouse at 1.0 mg/kg, iv or 2 mg/kg, po; assay type: ADME, organism-based; settings: in vivo
[9] = target: Hydroxycarboxylic acid receptor 1 (Homo sapiens) (UniProt Q9BXC0); assay: Binding affinity to GPR81
Hydroxycarboxylic acid receptor 1 (Homo sapiens), sequence (Q9BXC0 whole entry): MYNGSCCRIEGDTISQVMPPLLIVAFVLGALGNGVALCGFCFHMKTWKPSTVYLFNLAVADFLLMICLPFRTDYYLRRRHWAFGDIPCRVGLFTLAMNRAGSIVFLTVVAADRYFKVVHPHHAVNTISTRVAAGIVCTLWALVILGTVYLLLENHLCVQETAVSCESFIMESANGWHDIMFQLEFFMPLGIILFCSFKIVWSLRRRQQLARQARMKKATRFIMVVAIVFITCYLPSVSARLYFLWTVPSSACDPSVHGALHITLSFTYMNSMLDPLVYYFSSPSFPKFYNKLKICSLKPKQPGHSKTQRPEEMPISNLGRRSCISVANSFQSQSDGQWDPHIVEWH

[10] = Half life in rhesus monkey at 1.0 mg/kg, iv or 2 mg/kg, po; assay type: ADME, organism-based, Macaca mulatta; settings: in vivo; method in brief: as §1
[11] = test system: Rattus norvegicus; assay: Plasma concentration in rat at 100 mg/kg, ip; assay type: ADME, organism-based; parameters: dose 100 mg/kg, route intraperitoneal; settings: in vivo
[12] = Bioavailability in dog at 1.0 mg/kg, iv or 2 mg/kg, po; assay type: ADME, organism-based, Canis lupus familiaris; settings: in vivo; method in brief: as §1
[13] = Toxicity in po dosed dog assessed as Cmax at which threshold dose of vasodilation occurs in ears by spectrocolorimetry; assay type: organism-based, Canis lupus familiaris; settings: in vivo, read-out: Activity
Method in brief: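 Oral dosing in conscious dogs; Cmax(TDV) = average maximal blood compound level at the threshold dose for vasodilation, which was assessed by ear spectrocolorimetry.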

[14] = Clearance in rat at 1.0 mg/kg, iv or 2 mg/kg, po; assay type: ADME, organism-based; settings: in vivo; method in brief: as §1
[15] = target: T1, Cytochrome P450 2C8 (Homo sapiens, UniProt P10632); assay: Inhibition of CYP2C8; assay type: ADME
T1 sequence (P10632 whole entry): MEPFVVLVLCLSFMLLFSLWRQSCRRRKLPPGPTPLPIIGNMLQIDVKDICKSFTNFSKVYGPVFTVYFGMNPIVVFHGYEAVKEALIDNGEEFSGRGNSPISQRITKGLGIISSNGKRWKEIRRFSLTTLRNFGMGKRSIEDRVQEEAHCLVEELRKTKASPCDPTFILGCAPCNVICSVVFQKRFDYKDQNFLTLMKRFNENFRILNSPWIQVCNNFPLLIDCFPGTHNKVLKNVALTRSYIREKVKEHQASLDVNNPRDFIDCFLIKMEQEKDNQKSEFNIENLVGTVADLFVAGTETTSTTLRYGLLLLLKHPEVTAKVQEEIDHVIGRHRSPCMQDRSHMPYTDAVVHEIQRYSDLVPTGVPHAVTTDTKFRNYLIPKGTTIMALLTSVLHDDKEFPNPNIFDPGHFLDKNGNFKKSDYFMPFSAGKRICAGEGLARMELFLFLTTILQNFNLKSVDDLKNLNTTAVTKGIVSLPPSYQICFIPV
Method in brief: (§3)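 CYP2C8, 2D6 and 3A4 inhibition measured as IC50.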

[16] = test system: Canis familiaris; assay: Antilipolytic activity in dog assessed as reduction plasma free fatty acids levels at 100 mg/kg, po; assay type: functional, Canis lupus familiaris; parameters: scale not given: the % may be the effect or the level left
Method in brief: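 Fasted conscious dogs dosed orally; plasma FFA followed over time relative to baseline; n = 3-7 per group.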

[17] = Volume of distribution in dog at 1.0 mg/kg, iv or 2 mg/kg, po; assay type: ADME, organism-based, Canis lupus familiaris; settings: in vivo; method in brief: as §1
[18] = Half life in mouse at 1.0 mg/kg, iv or 2 mg/kg, po; assay type: ADME, organism-based; settings: in vivo
[19] = Clearance in mouse at 1.0 mg/kg, iv or 2 mg/kg, po; assay type: ADME, organism-based; settings: in vivo
[20] = test system: Canis familiaris; assay: Antilipolytic activity in po dosed dog assessed as drug concentration causing maximum reduction plasma free fatty acids levels; assay type: functional, Canis lupus familiaris
Method in brief: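 Dose-based dog measure: dose producing maximal plasma FFA suppression after oral dosing in fasted conscious dogs, read from oral dose-ranging FFA data.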

[21] = Volume of distribution in mouse at 1.0 mg/kg, iv or 2 mg/kg, po; assay type: ADME, organism-based; settings: in vivo
[22] = Clearance in dog at 1.0 mg/kg, iv or 2 mg/kg, po; assay type: ADME, organism-based, Canis lupus familiaris; settings: in vivo; method in brief: as §1
[23] = test system: Mus musculus; assay: Antilipolytic activity in NA-receptor null C57BL/6 mouse assessed as reduction plasma free fatty acids levels at 100 mg/kg, po after 15 mins; assay type: functional, organism-based; parameters: dose 100 mg/kg; method in brief: as §2
[24] = (§4) Bioavailability in rat at 1.0 mg/kg, iv or 2 mg/kg, po; assay type: ADME, organism-based; settings: in vivo; method in brief: as §1
[25] = (§5) Agonist activity at dog nicotinic acid receptor by [35S]GTPgammaS binding assay; assay type: functional, Canis lupus familiaris
Method in brief: (§6)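 [35S]GTPγS exchange functional assay on membranes from cells expressing the dog NA receptor; full agonism judged relative to NA; EC50 determined.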

[26] = test system: Rattus norvegicus; assay: Antilipolytic activity in po dosed rat assessed as reduction plasma free fatty acids levels
[27] = (§7) Volume of distribution in rat at 1.0 mg/kg, iv or 2 mg/kg, po; assay type: ADME, organism-based; settings: in vivo; method in brief: as §1
[28] = test system: Rattus norvegicus; assay: Toxicity in ip dosed rat assessed as induction of induction of flushing-mediated vasodilation in ears by laser doppler flowmetry; assay type: functional
[29] = Drug level in wild-type C57BL/6 mouse blood at 100 mg/kg, po after 15 mins; assay type: ADME, organism-based; parameters: dose 100 mg/kg, route oral; method in brief: as §2
[30] = test system: Canis familiaris; assay: Antilipolytic activity in po dosed dog assessed as reduction plasma free fatty acids levels; settings: Canis lupus familiaris
[31] = (§8) Half life in rat at 1.0 mg/kg, iv or 2 mg/kg, po; assay type: ADME, organism-based; settings: in vivo; method in brief: as §1
[32] = Half life in dog at 1.0 mg/kg, iv or 2 mg/kg, po; assay type: ADME, organism-based, Canis lupus familiaris; settings: in vivo; method in brief: as §1
[33] = test system: Rattus norvegicus; assay: Toxicity in rat assessed as flushing-mediated vasodilation at 100 mg/kg, ip by laser doppler flowmetry; assay type: functional, organism-based; parameters: dose 100 mg/kg
[34] = target: Cytochrome P450 2D6 (Homo sapiens, UniProt P10635); assay: Inhibition of CYP2D6; assay type: ADME; method in brief: as §3
Cytochrome P450 2D6, sequence (P10635 whole entry): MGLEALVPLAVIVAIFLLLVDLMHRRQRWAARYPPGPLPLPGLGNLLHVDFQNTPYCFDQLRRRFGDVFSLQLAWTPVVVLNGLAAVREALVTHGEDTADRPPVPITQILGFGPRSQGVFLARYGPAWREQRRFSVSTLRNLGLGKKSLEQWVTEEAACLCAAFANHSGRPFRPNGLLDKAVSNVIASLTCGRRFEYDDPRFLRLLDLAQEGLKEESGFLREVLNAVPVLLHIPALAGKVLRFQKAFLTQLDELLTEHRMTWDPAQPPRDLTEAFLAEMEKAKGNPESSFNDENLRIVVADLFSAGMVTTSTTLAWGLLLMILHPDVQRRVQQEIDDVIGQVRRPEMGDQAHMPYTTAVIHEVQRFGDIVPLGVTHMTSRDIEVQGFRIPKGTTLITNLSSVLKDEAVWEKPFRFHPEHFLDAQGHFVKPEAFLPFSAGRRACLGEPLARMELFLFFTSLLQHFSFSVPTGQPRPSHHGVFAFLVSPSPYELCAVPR

[35] = Clearance in rhesus monkey at 1.0 mg/kg, iv or 2 mg/kg, po; assay type: ADME, organism-based, Macaca mulatta; settings: in vivo; method in brief: as §1
[36] = test system: Rattus norvegicus; assay: Antilipolytic activity in rat assessed as reduction plasma free fatty acids levels at 100 mg/kg, po; assay type: functional; parameters: scale not given: the % may be the effect or the level left
Method in brief: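 Conscious rats dosed orally, dose range 1–100 mpk; plasma FFA measured over 4 h and expressed relative to t = 0 level; n ≥ 5 per group.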

[37] = Drug level in NA-receptor null C57BL/6 mouse blood at 100 mg/kg, po after 15 mins; assay type: ADME, organism-based; parameters: dose 100 mg/kg, route oral; method in brief: as §2
[38] = target: Cytochrome P450 2C9 (Homo sapiens, UniProt P11712); assay: Inhibition of CYP2C9; assay type: ADME
Cytochrome P450 2C9, sequence (P11712 whole entry): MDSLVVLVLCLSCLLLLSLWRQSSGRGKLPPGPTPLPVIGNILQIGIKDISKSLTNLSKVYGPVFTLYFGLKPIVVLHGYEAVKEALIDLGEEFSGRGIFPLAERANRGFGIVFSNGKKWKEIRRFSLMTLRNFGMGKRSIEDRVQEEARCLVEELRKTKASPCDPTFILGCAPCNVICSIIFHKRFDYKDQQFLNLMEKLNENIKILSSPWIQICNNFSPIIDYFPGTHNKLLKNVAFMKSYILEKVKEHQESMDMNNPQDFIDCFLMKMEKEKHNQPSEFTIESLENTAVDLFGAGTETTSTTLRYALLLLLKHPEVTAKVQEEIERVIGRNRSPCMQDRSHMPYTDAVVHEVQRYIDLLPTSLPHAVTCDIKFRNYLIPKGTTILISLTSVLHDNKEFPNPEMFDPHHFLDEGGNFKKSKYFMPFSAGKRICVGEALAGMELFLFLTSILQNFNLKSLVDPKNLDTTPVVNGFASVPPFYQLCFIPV

[39] = test system: Rattus norvegicus; assay: as §4; assay type: ADME, organism-based; settings: in vivo; method in brief: as §1
[40] = test system: Rattus norvegicus; assay: as §7; assay type: ADME, organism-based; settings: in vivo; method in brief: as §1
[41] = test system: Rattus norvegicus; assay: as §8; assay type: ADME, organism-based; settings: in vivo; method in brief: as §1
[42] = species: Canis lupus familiaris; assay: as §5; assay type: functional; method in brief: as §6

bioavailability [1]: 14%
Activity [4]: inactive
Vd [6]: 0.08 L/kg
bioavailability [8]: 45%
Activity [9]: inactive
half-life [10]: 4.9 h
concentration [11]: 555 µM
bioavailability [12]: 90%
clearance [14]: 0.4 mL/min/kg
IC50 [15]: > 100 µM
Vd [17]: 0.27 L/kg
half-life [18]: 6.4 h
clearance [19]: 1.3 mL/min/kg
Vd [21]: 0.2 L/kg
clearance [22]: 1.8 mL/min/kg
bioavailability [24]: 24%
EC50 [25]: 1.3 µM
EC50 [26]: 67 µM
Vd [27]: 0.15 L/kg
concentration at 0.25 h [29]: 229 µM
EC50 [30]: 16.5 µM
half-life [31]: 4.3 h
half-life [32]: 7.6 h
IC50 [34]: > 100 µM
clearance [35]: 0.4 mL/min/kg
concentration at 0.25 h [37]: 148 µM
IC50 [38]: 39 µM
SMILES: CC(C)(Cc1nc(-c2ccc(O)cn2)no1)C(=O)NC1=C(C(=O)O)CCCC1
Activity [2]: 36%
Activity [3]: 100 mg/kg
Activity [5]: Toxic
Activity [7]: Toxic
Cmax [13]: 182 µM
Activity [16]: 85%
Activity [20]: 10 mg/kg
Activity [23]: inactive
Activity [28]: 560 µM
Activity [33]: Toxic
Activity [36]: 85%

F [39]: 23%
Vd [40]: 0.25 L/kg
t1/2 [41]: 4.1 h
SMILES: CC(Cc1nc(-c2ccc(O)cn2)no1)C(=O)NC1=C(C(=O)O)CCCC1 (single isomer, unassigned; enantiomer B) [listing 1 of 2 here]

clearance [14]: 1.1 mL/min/kg
bioavailability [24]: 19%
Vd [27]: 0.21 L/kg
half-life [31]: 3.6 h
SMILES: CC(Cc1nc(-c2ccc(O)cn2)no1)C(=O)NC1=C(C(=O)O)CCCC1 (single isomer, unassigned) [listing 1 of 2 here]

Activity [4]: inactive
Activity [9]: inactive
Activity [42]: Active
SMILES: O=C(CCc1nc(-c2ccc(O)cn2)no1)Nc1ccccc1C(=O)O

Activity [4]: inactive
Activity [9]: inactive
Activity [42]: Active
SMILES: CC(Cc1nc(-c2ccc(O)cn2)no1)C(=O)NC1=C(C(=O)O)CCCC1 (single isomer, unassigned; enantiomer B) [listing 2 of 2 here]

EC50 [26]: 2.2 µM
EC50 [30]: 2.7 µM
SMILES: O=C(O)c1cccnc1 [NIACIN]
Activity [2]: 43%
Activity [3]: 3 mg/kg
Cmax [13]: 14.6 µM
Activity [20]: 6 mg/kg
Activity [23]: inactive
Activity [28]: 9.4 µM

Activity [4]: inactive
Activity [9]: inactive
Activity [42]: Active
SMILES: CC(Cc1nc(-c2ccc(O)cn2)no1)C(=O)NC1=C(C(=O)O)CCCC1 (single isomer, unassigned) [listing 2 of 2 here]

Activity [4]: inactive
Activity [9]: inactive
bioavailability [12]: 33%
clearance [14]: 2 mL/min/kg
Vd [17]: 0.18 L/kg
clearance [22]: 1.3 mL/min/kg
bioavailability [24]: 22%
Activity [42]: Active
Vd [27]: 0.11 L/kg
half-life [31]: 2 h
half-life [32]: 2.1 h
SMILES: O=C(CCc1nc(-c2ccc(O)cn2)no1)NC1=C(C(=O)O)CCCC1
